# Activity calls are given as the source filed them. No cut-off for these calls is given here.
# Assays:
# [1] = Drug degradation in phosphate buffer assessed as cleavage over 4 weeks; assay type: physicochemical; settings: 672 h
# L1210 [2] = assay: Cytotoxicity against mouse L1210 cells; assay type: functional, cell-based
# L1210 [3] = assay: Antitumor activity against mouse L1210 cells xenografted in DBA/2J mouse assessed as mean survival days at 300 ug/kg, ip administered on day 1, 5 and 9 relative to control; assay type: functional
# L1210 [4] = assay: Antitumor activity against mouse L1210 cells xenografted in DBA/2J mouse assessed as disease cure at 3000 […], ip administered on day 1, 5 and 9 measured up to 250 days; assay type: functional, organism-based
# L1210 [5] = assay: Antitumor activity against mouse L1210 cells xenografted in DBA/2J mouse assessed as disease cure at 1000 […], ip administered on day 1, 5 and 9 measured up to 250 days; assay type: functional, organism-based
# L1210 [6] = assay: Antitumor activity against mouse L1210 cells xenografted in DBA/2J mouse assessed as disease cure at 300 […], ip administered on day 1, 5 and 9 measured up to 250 days; assay type: functional, organism-based
# L1210 [7] = assay: Antitumor activity against mouse L1210 cells xenografted in DBA/2J mouse assessed as mean survival days at 3000 ug/kg, ip administered on day 1, 5 and 9 relative to control; assay type: functional
# L1210 [8] = assay: Antitumor activity against mouse L1210 cells xenografted in DBA/2J mouse assessed as mean survival days at 1000 ug/kg, ip administered on day 1, 5 and 9 relative to control; assay type: functional
# Nucleic Acid = assay: Binding affinity to w794 DNA assessed as DNA alkylation by cell-free assay; assay type: nucleic-acid assay
# L1210 [9] = assay: Antitumor activity against mouse L1210 cells xenografted in DBA/2J mouse assessed as mean survival days at 9000 ug/kg, ip administered on day 1, 5 and 9 relative to control; assay type: functional
# [10] = Chemical stability of the compound in 1:1 of TFA/CH2Cl2-4N HCl/EtOAc solution up to 72 hrs; assay type: physicochemical; settings: buffer
# [11] = Fraction unbound in human plasma incubated over 48 hrs; assay type: ADME, cell-free
# L1210 [12] = assay: Antitumor activity against mouse L1210 cells xenografted in DBA/2J mouse assessed as disease cure at 9000 […], ip administered on day 1, 5 and 9 measured up to 250 days; assay type: functional, organism-based
# [13] = Half life in human plasma at 1 ug/mL at pH 7 by HPLC analysis; assay type: ADME, cell-free
# [14] = Drug degradation in NaHCO3/MeOH solution assessed as hydrolysis after 2 hrs; assay type: physicochemical; settings: read-out: Drug degradation
# [15] = Chemical stability of the compound in Et3N/CH2Cl2 solution after 48 hrs; assay type: physicochemical
# [16] = Drug degradation in NaHCO3/MeOH solution assessed as hydrolysis after 48 hrs; assay type: physicochemical; settings: read-out: Drug degradation
# [17] = Drug degradation in NaHCO3/1:1 of THF:H2O solution assessed as hydrolysis after 48 hrs; assay type: physicochemical; settings: NaHCO3 in 1:1 THF:H2O solution; read-out: Drug degradation
# [18] = Drug degradation in NaHCO3/1:1 of DMF:H2O solution assessed as hydrolysis after 2 hrs; assay type: physicochemical; settings: NaHCO3 in 1:1 DMF:H2O solution; read-out: Drug degradation
# [19] = Drug degradation in DMAP/CH2Cl2 solution assessed as hydrolysis after 48 hrs; assay type: physicochemical; settings: read-out: Drug degradation
# [20] = Drug degradation in 1:1 of TFA/CH2Cl2-4N HCl/EtOAc solution assessed as cleavage of Boc protecting group; assay type: physicochemical; settings: buffer
# [21] = Chemical stability of the compound in DMAP/CH2Cl2 solution after 2 hrs; assay type: physicochemical
# [22] = Chemical stability of the compound in NaHCO3/THF solution after 24 hrs; assay type: physicochemical
# [23] = Chemical stability of the compound in Et3N/CH2Cl2 solution after 24 hrs; assay type: physicochemical
# [24] = Chemical stability of the compound in 1:1 of TFA/CH2Cl2-4N HCl/EtOAc solution for 48 hrs; assay type: physicochemical; settings: buffer
# [25] = Drug degradation in MeOH after 24 hrs in presence of 100 equiv BnNH2; assay type: physicochemical
# [26] = Chemical stability in MeOH after 48 hrs in presence of 100 equiv BnSH and BnOH; assay type: physicochemical
# How it was run: (§1)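 Compound exposed to 100 equiv each of BnSH and BnOH in MeOH or THF at 23 °C for 48 h and monitored for cleavage.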
# [27] = Chemical stability in THF after 24 hrs in presence of BnNH2; assay type: physicochemical
# [28] = Drug degradation in NaHCO3/1:1 of THF:H2O solution assessed as hydrolysis after 24 hrs; assay type: physicochemical; settings: NaHCO3 in 1:1 THF:H2O solution; read-out: Drug degradation
# [29] = Drug degradation in NaHCO3/THF solution assessed as hydrolysis after 48 hrs; assay type: physicochemical; settings: read-out: Drug degradation
# [30] = Drug degradation in NaHCO3/1:1 of THF:H2O solution assessed as hydrolysis after 2 hrs; assay type: physicochemical; settings: NaHCO3 in 1:1 THF:H2O solution; read-out: Drug degradation
# [31] = Chemical stability of the compound in DMAP/CH2Cl2 solution after 24 hrs; assay type: physicochemical
# [32] = Chemical stability in THF after 48 hrs in presence of 100 equiv BnSH and BnOH; assay type: physicochemical; how it was run: as §1
# [33] = Chemical stability of the compound in Et3N/CH2Cl2 solution after 2 hrs; assay type: physicochemical
# [34] = Drug degradation in NaHCO3/1:1 of DMF:H2O solution assessed as hydrolysis after 48 hrs; assay type: physicochemical; settings: NaHCO3 in 1:1 DMF:H2O solution; read-out: Drug degradation
# [35] = Drug degradation in NaHCO3/1:1 of DMF:H2O solution assessed as hydrolysis after 24 hrs; assay type: physicochemical; settings: NaHCO3 in 1:1 DMF:H2O solution; read-out: Drug degradation
# [36] = Drug degradation in NaHCO3/MeOH solution assessed as hydrolysis after 24 hrs; assay type: physicochemical; settings: read-out: Drug degradation
# [37] = Chemical stability of the compound in NaHCO3/THF solution after 2 hrs; assay type: physicochemical
# L1210 [38] = assay: Antitumor activity against mouse L1210 cells xenografted in DBA/2J mouse assessed as disease cure at 60 […], ip administered on day 1, 5 and 9 measured up to 250 days; assay type: functional, organism-based
# L1210 [39] = assay: Antitumor activity against mouse L1210 cells xenografted in DBA/2J mouse assessed as disease cure at 100 […], ip administered on day 1, 5 and 9 measured up to 250 days; assay type: functional, organism-based
# L1210 [40] = assay: Antitumor activity against mouse L1210 cells xenografted in DBA/2J mouse assessed as mean survival days at 60 ug/kg, ip administered on day 1, 5 and 9 relative to control; assay type: functional
# L1210 [41] = assay: Antitumor activity against mouse L1210 cells xenografted in DBA/2J mouse assessed as disease cure at 250 […], ip administered on day 1, 5 and 9 measured up to 250 days; assay type: functional, organism-based
# L1210 [42] = assay: Antitumor activity against mouse L1210 cells xenografted in DBA/2J mouse assessed as mean survival days at 100 ug/kg, ip administered on day 1, 5 and 9 relative to control; assay type: functional
# L1210 [43] = assay: Antitumor activity against mouse L1210 cells xenografted in DBA/2J mouse assessed as disease cure at 500 […], ip administered on day 1, 5 and 9 measured up to 250 days; assay type: functional, organism-based
# L1210 [44] = assay: Antitumor activity against mouse L1210 cells xenografted in DBA/2J mouse assessed as mean survival days at 250 ug/kg, ip administered on day 1, 5 and 9 relative to control; assay type: functional
# L1210 [45] = assay: Antitumor activity against mouse L1210 cells xenografted in DBA/2J mouse assessed as mean survival days at 500 ug/kg, ip administered on day 1, 5 and 9 relative to control; assay type: functional
# How it was run: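 Syngeneic L1210 cells (1 × 10⁶) given ip to B6D2F1 mice on day 0. Ten mice per group, randomised to vehicle control or treatment. Compound given in 100% DMSO ip on days 1, 5 and 9, with daily monitoring. T/C = total survival days of treated group ÷ total survival days of control × 100.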
# [46] = Half life in calf serum at 2 uM by RP-HPLC analysis; assay type: ADME, cell-free, Bos taurus; settings: cattle
structure (smiles),measurement,setting,value
O=C1Nc2cccc3c4c(cc(c23)O1)N(C(=O)c1cc2cc(NC(=O)c3cc5ccccc5[nH]3)ccc2[nH]1)C[C@H]4CCl,Drug degradation,[1],Not Active
same,IC50,L1210 [2],6.6 nM
same,T/C,L1210 [3],140%
same,Activity,L1210 [4],inactive
same,Activity,L1210 [5],inactive
same,Activity,L1210 [6],inactive
same,T/C,L1210 [7],>310%
same,T/C,L1210 [8],>275%
same,Activity,Nucleic Acid,inactive
same,T/C,L1210 [9],>980%
same,Stability,[10],Stable
same,fraction unbound at 48 h,[11],0.05
same,Activity,L1210 [12],Active
CCN(CC)c1ccc2cc(C(=O)Nc3ccc4[nH]c(C(=O)N5C[C@@H](CCl)c6c5cc(OC(=O)Nc5ccccc5)c5[nH]cc(C)c65)cc4c3)oc2c1 [CARZELESIN],half-life at 1 ug/mL,[13],< 1 h
O=C1Nc2cccc3c4c(cc(c23)O1)N(C(=O)c1cc2cc(NC(=O)c3cc5ccccc5[nH]3)ccc2[nH]1)C[C@@H]4CCl,IC50,L1210 [2],40 nM
CC(C)(C)OC(=O)N1C[C@@H](CCl)c2c1cc1c3c(cccc23)NC(=O)O1,degraded at 2 h,[14],18%
same,Stability,[15],Stable
same,degraded at 48 h,[16],100%
same,degraded at 48 h,[17],9%
same,degraded at 2 h,[18],7%
same,degraded at 48 h,[19],12%
same,Drug degradation,[20],Active
same,Stability,[21],Stable
same,Stability,[22],Stable
same,Stability,[23],Stable
same,IC50,L1210 [2],4900 nM
same,Stability,[24],Stable
same,Drug degradation,[25],Active
same,Stability,[26],Stable
same,Stability,[27],Stable
same,degraded at 24 h,[28],4%
same,degraded at 48 h,[29],7%
same,degraded at 2 h,[30],< 4%
same,Stability,[31],Stable
same,Stability,[32],Stable
same,Stability,[33],Stable
same,degraded at 48 h,[34],19%
same,degraded at 24 h,[35],12%
same,degraded at 24 h,[36],74%
same,Stability,[37],Stable
O=C(Nc1ccc2[nH]c(C(=O)N3C[C@@H](CCl)c4c3cc(O)c3ccccc43)cc2c1)c1cc2ccccc2[nH]1 [SECO-CBI-INDOLE],Activity,L1210 [38],inactive
same,Activity,L1210 [39],inactive
same,T/C,L1210 [40],197%
same,Activity,L1210 [41],inactive
same,T/C,L1210 [42],36%
same,Activity,L1210 [43],inactive
same,T/C,L1210 [44],21%
same,T/C,L1210 [45],17%
Br.COC(=O)c1c(C)[nH]c2c(OC(=O)N3CCN(C)CC3)cc3c(c12)[C@H](CBr)CN3C(=O)c1cc2cc(OC)c(OC)c(OC)c2[nH]1 [PIBROZELESIN HYDROBROMIDE],half-life at 2 µM,[46],20 h
COc1c(O)c2c(c3cc(C(=O)N4CCc5c4c(O)c(OC)c4[nH]c(C(=O)N6C[C@@H]7C[C@]78C6=CC(=O)c6[nH]cc(C)c68)cc54)[nH]c13)CCN2C(N)=O,IC50,L1210 [2],0.02 nM
CC(C)(C)OC(=O)N1C[C@H](CCl)c2c1cc1c3c(cccc23)NC(=O)O1,IC50,L1210 [2],5800 nM
Nc1cccc2c1C(=O)C=C1N(C(=O)c3cc4cc(NC(=O)c5cc6ccccc6[nH]5)ccc4[nH]3)CC3CC123 (racemic),IC50,L1210 [2],0.21 nM
